Screening results: PubChem BioAssay, several laboratories
A selection: hits, their analogues and other compounds. The true share with any hit is near 1%.
FXIIa inh 1536: factor XIIa (human) inhibition; AID 800; purified FXIIa, Boc-QGR-AMC fluorogenic substrate, 2 h; inhibition, % at 5 µM; 220,000 tested, 0.3% active; P00748; in the data active means inhibition above about 40%;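 further: 0% = enzyme with no compound and 100% = blank without enzyme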
Target sequence (P00748 20-372 limits assumed): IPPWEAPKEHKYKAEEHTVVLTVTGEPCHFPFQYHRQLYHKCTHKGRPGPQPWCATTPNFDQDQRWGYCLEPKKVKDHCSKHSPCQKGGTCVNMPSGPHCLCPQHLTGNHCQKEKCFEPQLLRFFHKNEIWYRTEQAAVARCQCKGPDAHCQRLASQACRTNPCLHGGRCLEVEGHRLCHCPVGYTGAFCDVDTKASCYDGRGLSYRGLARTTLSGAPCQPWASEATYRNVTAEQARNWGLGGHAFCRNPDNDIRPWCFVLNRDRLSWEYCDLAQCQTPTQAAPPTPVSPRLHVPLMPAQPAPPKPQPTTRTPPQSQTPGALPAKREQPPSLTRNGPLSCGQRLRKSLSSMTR
Target sequence (P00748 373-615 limits assumed): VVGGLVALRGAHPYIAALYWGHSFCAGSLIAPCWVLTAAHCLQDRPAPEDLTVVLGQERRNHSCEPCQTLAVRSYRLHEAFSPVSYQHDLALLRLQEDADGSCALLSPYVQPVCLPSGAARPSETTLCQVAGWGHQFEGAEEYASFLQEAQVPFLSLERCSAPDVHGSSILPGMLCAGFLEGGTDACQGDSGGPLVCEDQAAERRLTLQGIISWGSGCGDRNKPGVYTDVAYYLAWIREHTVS
hK5 inh: inhibitors of human kallikrein 5. AID 873. 210,000 tested, 0.59% active. recombinant hK5, fluorogenic AMC substrate cleavage. inhibition, % at 5 µM. Q9Y337;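 active means inhibition of 40% or more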;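 further: 0% = enzyme controls without compound and 100% = no-enzyme blanks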
Furin inhibitor: human furin inhibition; 220,000 tested, 0.061% active; P09958; purified furin, fluorogenic substrate cleavage; AID 463115; inhibition, % at 20 µM or 30 µM; in the data active means inhibition above about 25%
FXIa inh: blocks human coagulation factor XIa protease activity. P03951. 220,000 tested, 0.14% active. AID 798. purified FXIa, Boc-Glu-Ala-Arg-AMC fluorogenic substrate. inhibition, % at 5 µM;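 active means inhibition of at least 40%; inactive means inhibition below 40%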;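 further: fluorescence of freed AMC excited at 355 nm; 0% = enzyme without compound and 100% = no enzyme blank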
HSV replic up: HSV replication enhancement | HSV replication augmentation in cells, fold increase | maximum fold increase | 220,000 tested, 0.005% active | AID 1956; in the data active means maximum fold increase above about 1.5; tested in PC3 cells
thrombin 1536: thrombin (human) inhibition; P00734; alpha-thrombin, Boc-VPR-AMC fluorogenic substrate cleavage; inhibition, % at 5 µM; 220,000 tested, 0.26% active;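 active means inhibition at or above 40%; inactive means inhibition below 40%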;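 further: 0% = enzyme with no compound and 100% = wells without enzyme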
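System: human alpha-thrombin protein; Compound dosing: one concentration per compound, 5 µM, with 0.2% DMSO; Timing: reaction at room temperature; Technique: AMC fluorescence, 355/460 nm; Controls: enzyme without compound as high, wells lacking enzyme as low.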
The depositor's hits bear a star.

Screening CCOC(=O)C(CC)Sc1nnc(COc2ccc(C)cc2)n1-c1ccccc1 (centres undefined) returned FXIIa inh 1536 17.3, hK5 inh -11.9, Furin inhibitor 28.4*, FXIa inh 6.8, HSV replic up inactive and thrombin 1536 -2.1.
COc1ccc(N(C(=O)c2ccco2)S(=O)(=O)c2cc(Cl)c(Cl)cc2Cl)cc1 was read as FXIIa inh 1536 10.2, hK5 inh -9.3, Furin inhibitor 0.9, FXIa inh 0.1, HSV replic up inactive and thrombin 1536 -3.1.
Screening O=C(Nc1cccc(F)c1)NC1CCN(Cc2ccccc2)CC1 returned FXIIa inh 1536 5.2, Furin inhibitor -26.1, FXIa inh 1.2, HSV replic up inactive and thrombin 1536 1.6.
Cc1nc(NCCc2ccccc2F)c(C#N)c(C)c1[N+](=O)[O-] was read as FXIIa inh 1536 25.2, hK5 inh 24.7, Furin inhibitor -17.5, FXIa inh 14.1, HSV replic up inactive and thrombin 1536 45.9*.
For CCCCCC(=O)Nc1cccc(C2=NOC3(C2)C[C@@H](C(N)=O)N(C(=O)c2cc([N+](=O)[O-])cc([N+](=O)[O-])c2)C3)c1 (some centres undefined) the results were FXIIa inh 1536 6.5, hK5 inh 0.4, Furin inhibitor -35.2, FXIa inh 0.0, HSV replic up inactive and thrombin 1536 -3.2.
CC(c1ccccc1)N(NC(=O)C(O)(c1ccccc1)c1ccccc1)C(=O)c1ccccc1 (centres undefined) was read as FXIIa inh 1536 6.1, hK5 inh -5.2, Furin inhibitor -28.6, FXIa inh 7.5, HSV replic up inactive and thrombin 1536 -1.2.
Screening CN1CCN(S(=O)(=O)c2ccc(NCc3ccc4c(c3)OCO4)nc2)CC1 returned FXIIa inh 1536 5.6, hK5 inh 2.2, Furin inhibitor -22.3, FXIa inh 1.0, HSV replic up inactive and thrombin 1536 -0.7.
`Cc1cc(C)c(S(=O)(=O)N2CCCOC2CNC(=O)C(=O)NCCc2c[nH]c3ccccc23)c(C)c1` (centres undefined) gave FXIIa inh 1536 13.5, hK5 inh -18.9, Furin inhibitor -13.5, FXIa inh 6.1, HSV replic up inactive and thrombin 1536 0.0.
For NC(=O)c1c(NC(=O)Cn2nc(C(=O)O)c3ccccc3c2=O)sc2c1CCCC2 the results were FXIIa inh 1536 32.2, hK5 inh 33.7, Furin inhibitor -3.8, FXIa inh 21.5, HSV replic up inactive and thrombin 1536 98.7*.
CC(C)OCCCn1c(=S)[nH]c2cc3c(cc2c1=O)OCO3 was read as FXIIa inh 1536 20.5, hK5 inh 44.5*, Furin inhibitor -15.0, FXIa inh 18.8, HSV replic up inactive and thrombin 1536 43.7*.
For CCOc1ccc2[nH]c(=O)c(C(c3nnnn3C3CCCCC3)N3CCN(C)CC3)cc2c1 (centres undefined) the results were FXIIa inh 1536 48.3*, hK5 inh -31.9, Furin inhibitor -32.0, FXIa inh 36.2 and thrombin 1536 2.5.
Screening COC(=O)NCC(c1ccco1)N1CCN(c2ccc(F)cc2)CC1 (centres undefined) returned FXIIa inh 1536 -2.3, hK5 inh 43.3*, Furin inhibitor -13.8, FXIa inh 0.5, HSV replic up inactive and thrombin 1536 27.4.
`O=C(CNCC1CCCO1)N1CCCc2ccccc21` (centres undefined) gave FXIIa inh 1536 8.6, hK5 inh 51.8*, Furin inhibitor -20.0, FXIa inh 6.4, HSV replic up inactive and thrombin 1536 15.2.
For Cc1ccc(C(=O)Nc2c(C)n(C)n(-c3ccccc3)c2=O)cc1S(=O)(=O)N1CCOCC1 the results were Furin inhibitor -20.3 and HSV replic up inactive.
`CC(C)CNC(=S)N1CCC(NC(=O)c2ccco2)CC1` gave FXIIa inh 1536 -1.9, hK5 inh -14.7, Furin inhibitor -19.3, FXIa inh 2.4, HSV replic up inactive and thrombin 1536 -0.6.
Screening C=CCNC(=S)N(CC)c1cccc2ccccc12 returned FXIIa inh 1536 6.1, hK5 inh 3.8, Furin inhibitor -18.3, FXIa inh 1.3, HSV replic up inactive and thrombin 1536 8.4.
`COc1ccc(/C=N/NC(=O)c2cccc(NC(=O)c3ccccc3Cl)c2)c(OC)c1` gave FXIIa inh 1536 4.4, hK5 inh -11.8, Furin inhibitor -23.7, FXIa inh -2.9, HSV replic up inactive and thrombin 1536 2.4.
`O=C(O)CC1COc2ccccc2N1C(=O)c1ccccc1Cl` (centres undefined) gave FXIIa inh 1536 3.5, hK5 inh 19.5, Furin inhibitor -24.7, FXIa inh -4.8, HSV replic up inactive and thrombin 1536 -9.8.
`C=CCn1c(SCc2ccc(OC)cc2)nnc1-c1cccnc1` gave FXIIa inh 1536 8.0, hK5 inh 49.6*, Furin inhibitor -16.9, FXIa inh 2.6, HSV replic up inactive and thrombin 1536 21.7.
Screening CCOC(=O)CSc1nnc(NC(=O)c2cc([N+](=O)[O-])cc([N+](=O)[O-])c2)s1 returned FXIIa inh 1536 20.9, hK5 inh 17.7, Furin inhibitor 10.2, FXIa inh 13.3, HSV replic up inactive and thrombin 1536 92.2*.
NNC(=O)c1cccc(Cn2cc(Br)c([N+](=O)[O-])n2)c1 was read as FXIIa inh 1536 5.7, hK5 inh 1.0, Furin inhibitor -9.8, FXIa inh 0.8, HSV replic up inactive and thrombin 1536 -1.9.
For O=C(Nc1ccc(F)cc1)Nc1cc(OCC(F)(F)F)cc(OCC(F)(F)F)c1 the results were FXIIa inh 1536 55.3*, hK5 inh 29.9, Furin inhibitor -23.8, FXIa inh 15.9, HSV replic up inactive and thrombin 1536 24.7.
COC(=O)c1nc(NC(C)=O)n[nH]1 was read as FXIIa inh 1536 48.0*, hK5 inh 4.8, Furin inhibitor -5.8, FXIa inh 0.0, HSV replic up inactive and thrombin 1536 24.7.
For COc1ccc(C(=O)N2CCSC2=S)cc1OC the results were FXIIa inh 1536 14.8, hK5 inh 28.1, Furin inhibitor -22.1, FXIa inh 6.4, HSV replic up inactive and thrombin 1536 4.8.
Screening O=C(Cc1cccs1)N(CC1CCCO1)C1(C(=O)NC2CCCC2)CCCCC1 (centres undefined) returned FXIIa inh 1536 0.8, hK5 inh -7.5, Furin inhibitor 2.4, FXIa inh -5.3, HSV replic up inactive and thrombin 1536 -12.8.
Cc1cc(N=CC2=C(O)CC(C)(C)CC2=O)no1 was read as FXIIa inh 1536 -1.4, hK5 inh 2.8, Furin inhibitor 45.7*, FXIa inh -1.8, HSV replic up inactive and thrombin 1536 -0.4.
Screening COc1ccc(NC(=O)n2nc(OC(=O)c3cccs3)cc2N)cc1 returned FXIIa inh 1536 19.2, hK5 inh 6.6, Furin inhibitor -22.8, FXIa inh 18.2, HSV replic up inactive and thrombin 1536 46.4*.
